Most compounds without a hit are left out; they make up all but 2.9% or so of the library.
ADAM10 inh: inhibitors of human ADAM10; O14672; recombinant ADAM10, EDANS/DABCYL FRET peptide cleavage, 3 h; inhibition, % at 7 µM; 370,000 tested, 0.62% active;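 active = inhibition above a per-campaign cutoff equal to the mean of compounds falling between control-based bounds plus 3 SD, cut at about 20% in these data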
Target sequence (O14672 214-748 limits assumed): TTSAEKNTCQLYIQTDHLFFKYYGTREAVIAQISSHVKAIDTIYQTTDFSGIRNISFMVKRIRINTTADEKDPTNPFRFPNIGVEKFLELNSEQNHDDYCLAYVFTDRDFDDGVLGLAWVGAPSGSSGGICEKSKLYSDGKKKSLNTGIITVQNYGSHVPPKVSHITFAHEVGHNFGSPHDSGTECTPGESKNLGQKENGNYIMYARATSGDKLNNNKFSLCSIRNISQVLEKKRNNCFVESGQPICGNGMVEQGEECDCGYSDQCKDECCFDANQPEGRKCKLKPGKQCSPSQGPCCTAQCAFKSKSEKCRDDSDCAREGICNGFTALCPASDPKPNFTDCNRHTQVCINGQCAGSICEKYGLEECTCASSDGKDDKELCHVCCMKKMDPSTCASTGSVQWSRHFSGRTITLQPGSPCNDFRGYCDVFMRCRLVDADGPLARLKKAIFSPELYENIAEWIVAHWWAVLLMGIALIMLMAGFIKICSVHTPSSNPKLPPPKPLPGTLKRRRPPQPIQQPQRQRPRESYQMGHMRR
ADAM17 inh: inhibitors of human ADAM17. P78536. recombinant ADAM17, EDANS/DABCYL FRET peptide cleavage. inhibition, % at 6.95 µM. 370,000 tested, 0.83% active. AID 720648;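 active = inhibition above the mean of compounds lying between control limits plus 3 SD, set per campaign, cut at about 8.5% in these data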
NRP1-CendR mod: modulators of CendR peptide binding to human neuropilin-1. O14786. FAM-RPARPAR peptide binding to NRP-1, fluorescence polarization. inhibition, % at 25 µM. 360,000 tested, 0.85% active. AID 602438;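 active = inhibition or corrected inhibition above about 18%, plus a signal ratio from 0.5 to 1.5, limit read from the data, passing the limit was not always enough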
CaV13 ICDI inh: Disruptors of the CACNA1D IQ motif to Ca2+-dependent inactivation inhibitor domain association, primary screening, Förster resonance energy transfer in intact living … | HEK cells, CFP/YFP FRET ICDI-IQ, plate reader, 10 min; percent FRET-ratio fall versus neutral wells | inhibition, % at 12.3 µM | 340,000 tested, 0.098% active | AID 743397;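 active = mean replicate inhibition of at least 30% and at least 1% of replicates passing that level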
Arr AP2 block: inhibitors of human beta-arrestin and AP2 interaction; FITC-arrestin peptide / GST-AP2 beads, flow cytometry; AP2 beta2 appendage carries R879A mutation; inhibition, % at 10 µM; 340,000 tested, 0.31% active; AID 504490;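 active = inhibition above a set limit, near 3 SD of compounds lacking own fluorescence, cut at about 54% in these data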
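Measured by: flow cytometry, FL1 (488/535 nm); Material: AP2 appendage R879A on GSH beads; Evaluation: percent response; Timing: pre-incubation 12 min, peptide binding 1 h, room temperature; Also added: 50 nM FITC-arrestin peptide; Medium: PBS with 0.05% Tween 20 and 0.1% BSA.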
FAS TE block: FAS thioesterase (human) inhibition | 360,000 tested, 0.67% active | inhibition, % at 15 µM | P49327 | recombinant FAS-TE, OMFH fluorogenic substrate, fluorescence endpoint;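 active = compounds whose normalised, plate-corrected inhibition of enzyme fluorescence in the single-dose primary screen is 50% or more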
Arr AP2 CP1: blocks beta-arrestin peptide binding to human AP2; inhibition, % at 10 µM; AID 504908; 1,300 tested, 2% active; shares compounds with Arr AP2 block; GST-AP2 beads, FITC arrestin peptide binding, flow cytometry; GST-fused beta2-adaptin appendage, R879A mutant;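 active = inhibition above a set limit, roughly 3 SD of non-fluorescent compound noise, cut at about 38% in these data; inactive = inhibition at or below that limit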;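 also: loss of bead fluorescence from 50 nM FITC arrestin peptide bound to appendage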
GST GSH counter: GST-GSH bead binding interference, counter-screen; shares compounds with Arr AP2 block; GST-fluorescein binding to GSH beads, fluorescence; inhibition, % at 10 µM; 1,300 tested, 2% active; AID 588338;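 active = inhibition above 50%, about 3 SD of the inhibition seen with non-fluorescent compounds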;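 also: fluorescein maleimide labelled GST captured on 4 micron glutathione beads; higher means more loss of bead fluorescence from quenching or blocked binding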
FAS-TE conf: FAS thioesterase (human) inhibition, confirmation; AID 624325; 2,300 tested, 45% active; recombinant FAS-TE, OMFH fluorogenic substrate, fluorescence; inhibition, % at 15 µM; shares compounds with FAS TE block;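 active = compounds inhibiting the enzyme by at least 50% at 15 µM in any one of the replicates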
ADAM10 confirm: human ADAM10 inhibition, confirmation; shares compounds with ADAM10 inh; ADAM10 QFRET peptide cleavage, EDANS fluorescence; inhibition, % at 6.95 µM; 2,100 tested, 1% active;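 active = inhibition above about 20% chosen separately for each screening run, limit read from the data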
ADAM17 counter: counter-screen for ADAM10 exosite inhibitors: inhibitors of human ADAM17; shares compounds with ADAM10 inh; ADAM17 QFRET peptide cleavage, EDANS fluorescence; inhibition, % at 6.95 µM; 2,100 tested, 0.5% active;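 active = mean triplicate inhibition above the solvent-only control wells' mean plus 3 SD, cut at about 12% in these data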
ADAM10 ctr: counter-screen for ADAM17 exosite inhibitors: inhibitors of human ADAM10; shares compounds with ADAM17 inh; inhibition, % at 6.95 µM; recombinant ADAM10, EDANS/DABCYL FRET peptide cleavage, 3 h; 2,900 tested, 47% active;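 active = mean inhibition over the triplicate runs exceeds the activity threshold set in the earlier primary screen, cut at about 20% in these data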
ADAM17 confirm: confirmation of inhibitors of human ADAM17; 2,900 tested, 65% active; recombinant ADAM17, EDANS/DABCYL QFRET peptide cleavage; inhibition, % at 6.95 µM; shares compounds with ADAM17 inh;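 active = mean inhibition across replicates above the hit cutoff set in the primary screen, cut at about 8.5% in these data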
Of the large screens only hits and unclear results are named; the others gave an inactive call (follow-up assays come after a bar, where shown).

O=C1OCCN1C(=O)[C@H]1[C@H](c2ccc([N+](=O)[O-])cc2)C(c2cccc(Cl)c2)=NN1c1ccc(Br)cc1	ADAM10 inh 23.6, FAS TE block 86.6 | FAS-TE conf inactive | ADAM10 confirm inactive | ADAM17 counter inactive
O=C(Cn1c(=O)[nH]c2ccccc2c1=O)Nc1ccc2c(c1)OCCO2	none | Arr AP2 CP1 inactive | GST GSH counter inactive
CCCC(=O)OCCNc1cc(Sc2nc3ccccc3[nH]2)c2nonc2c1[N+](=O)[O-]	Arr AP2 block 55, FAS TE block 75 | Arr AP2 CP1 inactive | GST GSH counter inactive | FAS-TE conf 78
O=C(Cc1ccc([N+](=O)[O-])cc1)N/N=C/c1cccnc1	none
CCN(CC(=O)Nc1ccc(NC(C)=O)cc1)C(=O)CCN1C(=O)c2cccc([N+](=O)[O-])c2C1=O	Arr AP2 block 63.9 | Arr AP2 CP1 inactive | GST GSH counter inactive
O=C(CCC1CCCN(C(=O)c2ccc3cc[nH]c3c2)C1)NCc1ccc(F)c(F)c1 (stereo not given)	Arr AP2 block 57.9 | Arr AP2 CP1 inactive | GST GSH counter inactive
O=C(CSc1ccc(-c2ccccc2)nn1)NC1CCCCC1	Arr AP2 block 63 | Arr AP2 CP1 inactive | GST GSH counter inactive
COc1c(/C=N/Nc2ccc([N+](=O)[O-])cc2[N+](=O)[O-])c(C)nn1-c1ccccc1	none
COc1ccc(C2Nc3cccc(O)c3C(=O)N2Cc2ccccc2)cc1COc1ccc(NC(C)=O)cc1 (stereo not given)	none (no result: Arr AP2 block)
COC(=O)C[C@H]1CC[C@H](NC(=O)Nc2ccccc2OC)[C@@H](CO)O1	none (no result: Arr AP2 block, FAS TE block)
CCNC(=O)/C(C#N)=C/c1c(N2CCN(Cc3ccc4c(c3)OCO4)CC2)nc2c(C)cccn2c1=O	Arr AP2 block 57.2 | Arr AP2 CP1 inactive | GST GSH counter inactive
COc1ccc(NC(=O)CC(Cc2ccccc2)C(=O)O)cc1 (stereo not given)	none
Cc1ccc(S(=O)(=O)N(Cc2ccccc2)c2ccccc2C(=O)Nc2ccccc2C(=O)NCc2ccco2)cc1	FAS TE block 53 | FAS-TE conf inactive
CCN1C(=O)[C@H]2[C@@H](c3ccc(-c4ccc(OC)cc4)c(OC)c3)N[C@@](Cc3ccccc3)(C(=O)OC)[C@H]2C1=O	FAS TE block 51.5 | FAS-TE conf inactive
CC(C)NC(=O)N[C@@H]1C[C@@H]2O[C@@H](CO)CC[C@@H]2O[C@@H]1CCc1ccc(-c2ccccc2F)cc1	none (no result: NRP1-CendR mod, CaV13 ICDI inh, Arr AP2 block, FAS TE block)
CCCN1C(=O)C2(OCCO2)c2cc(Cl)ccc21	none
Cc1cc(NC(=O)c2c(F)cccc2Cl)n(-c2nc3ccccc3[nH]2)n1	ADAM10 inh 30, ADAM17 inh 10, Arr AP2 block 99 (no result: CaV13 ICDI inh) | Arr AP2 CP1 inactive | GST GSH counter inactive | ADAM10 confirm inactive | ADAM17 counter inactive | ADAM10 ctr 40 | ADAM17 confirm 17
COc1ccc(-c2csc3ncnc(N4CCN(c5ccccc5O)CC4)c23)cc1	Arr AP2 block 55.8 (no result: ADAM10 inh, ADAM17 inh, CaV13 ICDI inh) | Arr AP2 CP1 inactive | GST GSH counter inactive
COc1ccc(CNC(=O)C[C@@H]2C[C@H]3c4cc(NC(=O)C5CCC5)ccc4O[C@H]3[C@@H](CO)O2)cc1	none (no result: Arr AP2 block)
CCn1c(C)nc2cc(C(=O)NNC(=O)Nc3ccc(Cl)cc3)ccc21	Arr AP2 block 57 | Arr AP2 CP1 inactive | GST GSH counter inactive
CN1C2=N[C@H](c3cccc(C(F)(F)F)c3)CC(=O)N2/C(=C\c2ccccc2)[C@H]1c1ccccc1	none (no result: NRP1-CendR mod, CaV13 ICDI inh, Arr AP2 block, FAS TE block)
CCCc1cn(-c2ccc3c(c2)[C@@]2(CC(=O)N(C)C2c2ccccc2)C(=O)N3CC(C)C)nn1 (stereo not given in full)	none (no result: NRP1-CendR mod, CaV13 ICDI inh, Arr AP2 block, FAS TE block)
O=C(c1ccc(N2CCN(C(=O)c3ccccc3)CC2)cc1)c1cccc(F)c1	none
CC1CN(S(=O)(=O)c2ccc(C(=O)Nc3nc(-c4cc5ccccc5o4)cs3)cc2)CC(C)O1 (stereo not given)	Arr AP2 block 106.6 | Arr AP2 CP1 inactive | GST GSH counter inactive
O=C(O)c1[nH]c2ccccc2c1C(c1ccccc1)c1c(C(=O)O)[nH]c2ccccc12	none
CN1OC[C@@H]2CN(C(=O)C(C)(C)C)[C@H](c3ccc(-c4cccnc4)cc3)C[C@@H]21	none (no result: Arr AP2 block)
CC(=O)NCCNc1nc(NCC2CC2)nc2cc(-c3ccccc3)sc12	none (no result: Arr AP2 block)
NC(=O)C1CCN(C2=C(Cl)C(=O)c3ccccc3C2=O)CC1	Arr AP2 block 54, FAS TE block 52 | Arr AP2 CP1 51 | GST GSH counter inactive | FAS-TE conf inactive
CCOc1ccc(CCNS(=O)(=O)c2cn(C)cn2)cc1OCC	none
CCCCC(=O)Nc1nc2c(OC)cc([N+](=O)[O-])cc2s1	Arr AP2 block 54.9 | Arr AP2 CP1 inactive | GST GSH counter inactive
O=C(/C=C/c1ccccc1)NCCS(=O)(=O)N1CCN(c2ccccc2)CC1	Arr AP2 block 54.6 | Arr AP2 CP1 inactive | GST GSH counter inactive
O=C(OCc1cccc(C(F)(F)F)c1)c1cc([N+](=O)[O-])ccc1N1CCOCC1	FAS TE block 58 | FAS-TE conf 46
O=[N+]([O-])c1ccc(S(=O)(=O)Nc2nnc(C3CCCCC3)s2)cc1	FAS TE block 50 | FAS-TE conf 65
O=C(C1CCN(S(=O)(=O)c2cc(Cl)ccc2Cl)CC1)N1CCOCC1	Arr AP2 block 56 | Arr AP2 CP1 inactive | GST GSH counter inactive
CN(C(=O)COC(=O)c1cccc(S(=O)(=O)N2CCCCC2)c1)C1CCS(=O)(=O)C1 (stereo not given)	none

Source: PubChem (several laboratories)
